Assay outcomes from PubChem.
Only some compounds are listed: those with a hit (about 2.7% of all), similar ones and a draw of the others.
NTR1 agonist: agonists of human neurotensin receptor NTR1; NTR1-U2OS beta-arrestin-GFP spot imaging, agonist mode; activation, % at 20 µM; 330,000 compounds, 0.17% hits;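 active = activation at or above 40% of the spot to cytoplasm intensity ratio, with at least 20 cells analyzed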;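 note: 0% = DMSO without peptide and 100% = 100 nM NTR1 peptide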
MC4R antag cAMP: human MC4R antagonism in cAMP assay; P32245; MC4R-expressing cells, MTII-stimulated cAMP, LANCE TR-FRET; inhibition, % at 6.5 µM; 360,000 compounds, 0.48% hits; AID 540295;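 active = inhibition above its plate's cutoff, the mean of tested wells on that plate plus 3 SD, cut at about 29% in these data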;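 note: 0% = Melanotan II alone and 100% = Melanotan II plus saturating MCL0020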
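Assay system: U2OS-MC4R stable cell line; Also added: Melanotan II; Technique: Eu-cAMP/anti-cAMP TR-FRET, emission 671 nm; Times: 30-min compound, 1-h challenge, 1-h detection, room temperature.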
Hep lipid drop: hepatic lipid droplet formation modulation | AML12 mouse hepatocytes, oleate lipid droplets, BODIPY imaging | AID 1656 | 240,000 compounds, 0.4% hits | inhibition, % at 6.5 µM;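 active = lipid droplet intensity inhibited by at least 50%, with more than 500 cells counted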
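Test system: AML12 hepatocytes (mouse); reagent: oleate loading, 100 µM; dosing: one dose, 6.5 µM compound; incubation: overnight exposure; signal: fluorescence imaging, 20x objective, two fields per well; read-out basis: % inhibition of corrected integrated BODIPY droplet signal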
MC4R barr agon: human MC4R agonism via beta-arrestin. P32245. U2OS MC4R beta-arrestin complementation, luminescence; percent of melanotan II response, DMSO zero. activation, % at 8.9 µM. 360,000 compounds, 0.98% hits. AID 540308;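 active = activation above a per-plate cutoff, the mean activation of sample wells on that plate plus 3 SD, cut at about 8% in these data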
HTR2A ag: agonists of mouse serotonin 5-HT2A receptor (HTR2A) | CHO-K1 mHTR2A beta-arrestin complementation, luminescence; percent of 30 µM serotonin response | activation, % at 7.6 µM | 360,000 compounds, 0.66% hits | AID 624169;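 active = activation above a run cutoff, the mean activation of all tested compounds plus 3 SD, cut at about 14% in these data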;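 note: 0% = plate median of compound wells and 100% = 30 µM serotonin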
PREPL inhibitor: human PREPL enzyme inhibition; Q4J6C6; recombinant PREPL, fluorescence polarization activity-based probe; inhibition, % at 5.96 µM; 320,000 compounds, 0.68% hits; AID 2751; in the data active = inhibition above about 43%;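 note: 0% = enzyme with DMSO and 100% = wells lacking enzyme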
Target sequence (Q4J6C6 whole entry, looked up): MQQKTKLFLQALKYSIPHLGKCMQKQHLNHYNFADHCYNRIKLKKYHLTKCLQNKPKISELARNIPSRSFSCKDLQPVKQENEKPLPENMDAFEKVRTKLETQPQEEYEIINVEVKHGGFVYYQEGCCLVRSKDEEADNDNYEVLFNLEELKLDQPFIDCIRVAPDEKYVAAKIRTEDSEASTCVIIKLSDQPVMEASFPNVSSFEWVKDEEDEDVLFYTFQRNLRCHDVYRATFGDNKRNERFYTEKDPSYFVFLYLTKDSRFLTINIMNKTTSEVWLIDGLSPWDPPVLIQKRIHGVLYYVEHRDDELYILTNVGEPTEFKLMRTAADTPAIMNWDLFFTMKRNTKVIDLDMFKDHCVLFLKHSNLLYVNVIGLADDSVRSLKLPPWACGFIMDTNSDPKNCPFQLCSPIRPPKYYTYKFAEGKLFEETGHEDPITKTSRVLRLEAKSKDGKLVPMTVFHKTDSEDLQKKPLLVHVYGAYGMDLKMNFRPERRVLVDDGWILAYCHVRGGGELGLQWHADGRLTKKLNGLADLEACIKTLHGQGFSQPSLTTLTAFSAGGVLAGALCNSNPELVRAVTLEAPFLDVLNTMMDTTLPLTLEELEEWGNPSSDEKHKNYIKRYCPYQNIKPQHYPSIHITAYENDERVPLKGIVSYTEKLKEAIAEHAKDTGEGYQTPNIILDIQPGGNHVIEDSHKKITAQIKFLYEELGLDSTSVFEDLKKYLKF
Hep lipid conf: confirmation of inhibitors of hepatic lipid droplet formation | 870 compounds, 65% hits | AID 463183 | shares compounds with Hep lipid drop | inhibition, % at 5.2 µM | AML12 mouse hepatocytes, BODIPY lipid droplet imaging; droplets induced with 100 µM oleic acid;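 active = inhibition of lipid droplet metric at least 50%, with more than 300 cells in each of four replicates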;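 note: plate controls were DMSO with oleic acid for no effect and 5 µM Triacsin-C for full effect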
AML12 cytotox: counter-screen for cytotoxicity in AML12 mouse hepatocytes. 870 compounds, 3% hits. AID 463200. shares compounds with Hep lipid drop. DAPI nuclear morphology cytotoxicity imaging; stronger effect = higher value; cells fed 100 µM oleate overnight. z-score at 5 µM; in the data active = z-score above about 6.3;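 note: compound exposure lasted overnight at 37 °C before fixation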
AML12 tox conf: AML12 hepatocyte cytotoxicity, confirmed; shares compounds with Hep lipid drop; AML12 mouse hepatocyte viability, ATP luminescence; cells loaded with 100 µM oleic acid; cytotoxicity, % at 50 µM; 530 tested, under 10 active;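 active = cytotoxicity above 50% in each of four replicates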;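 note: compound exposure lasted overnight at 37 °C before the ATP read; 0% = DMSO-treated cells and 100% = wells with no cells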
An asterisk follows results filed as active; / = not tested or not shown.

SMILES | NTR1 agonist | MC4R antag cAMP | Hep lipid drop | MC4R barr agon | HTR2A ag | PREPL inhibitor | Hep lipid conf | AML12 cytotox | AML12 tox conf
N[C@@H](Cc1ccccc1)C(=O)N1CCC(C(=O)NCC(=O)NCC(=O)O)CC1 | 1 | 6 | -8 | -2 | 3 | -4 | / | / | /
CCCCN(CC)C(=O)c1cc2c(=O)[nH]c3ccc(C)cc3c2s1 | 18 | 5 | 12 | -2 | -2 | / | / | / | /
Cc1ccc2nc(Nc3ccc(F)cc3)c3nncn3c2c1 | 3 | -12 | 59* | 1 | 0 | -7 | 58 | -0.34 | 17
Cc1nc2ccccc2nc(=O)c1NNc1ccccc1 | / | -16 | 59* | -1 | 2 | / | 59* | 2.3 | /
Cc1nc(C(F)(F)F)nc(Nc2ccc(N=Nc3ccccc3)cc2)c1C#N | 1 | 16 | 11 | 4 | 2 | -1 | / | / | /
CC(C)CCNC(=O)c1ccc2c(c1)N(C)C(=O)c1ccccc1S2 | 0 | 7 | 87* | -1 | -13 | 9 | 87* | 0.81 | /
O=C(CCC(=O)OCCOc1ccccc1)OCCOc1ccccc1 | / | / | / | / | -5 | / | / | / | /
C[C@@H]1CCCCO[C@H](CN(C)Cc2ccccc2)[C@@H](C)CN([C@H](C)CO)C(=O)c2cc(NC(=O)c3ccccc3)ccc2O1 | / | 19 | / | -1 | -1 | / | / | / | /
CSc1nc2ncnc(N)c2[nH]1 | 1 | -5 | 6 | 0 | 0 | 2 | / | / | /
Cc1cc(-n2c(SCC(=O)Nc3ccc(F)c(F)c3)nc3n[nH]c(C)c3c2=N)ccc1Cl | 4 | 10 | -2 | 5 | 3 | -11 | / | / | /
CCN(CC)CCN(C(=O)/C=C/c1cccs1)c1nc2ccc(F)cc2s1 | 6 | 3 | -10 | -2 | -6 | 6 | / | / | /
COc1cccc(-c2cc(C(=O)Nc3ccc([N+](=O)[O-])cn3)c3ccccc3n2)c1 | 4 | 3 | 57* | 2 | -3 | 2 | 75* | -0.6 | 12
C=CCN(C(=O)c1csnn1)C(C(=O)NCc1ccccc1)c1ccccc1F (configuration not stated) | 1 | 2 | 51* | 1 | 9 | 7 | 56 | 0.49 | 2
COC(=O)c1ccc2c(c1)NC(=O)C(N(CC(C)C)CC(C)C)S2 (configuration not stated) | 2 | 8 | 84* | 0 | 2 | -12 | 15 | -0.35 | /
COC(=O)c1cc(OC)c(OC)cc1NC(=O)Nc1cccc(C(C)=O)c1 | 2 | 15 | 7 | -1 | -1 | -2 | / | / | /
Cc1cccc(NC(=O)c2nc[nH]c2C(=O)NCCCNC(=O)c2[nH]cnc2C(=O)Nc2cccc(C)c2)c1 | 15 | 3 | / | -1 | -1 | -46 | / | / | /
C[C@@H]1CN([C@H](C)CO)C(=O)CCCn2cc(nn2)CO[C@H]1CN(C)C(=O)Nc1ccnc(N2CCOCC2)c1 | / | -1 | / | -1 | -3 | / | / | / | /
COc1ccc2c(c1)O[C@@H](c1cccc(C(F)(F)F)c1)[C@H](OC(=O)NCCc1ccc(OC)c(OC)c1)C2=O | 4 | / | 64* | / | / | -1 | 75* | -0.35 | /
Cc1ccccc1NC(=O)Cc1nc(COC(=O)CCC(=O)c2ccccc2)cs1 | -1 | 12 | / | 0 | -2 | -2 | / | / | /
Cc1cc(C)cc(NC(=O)N2CCC(C(=O)c3ccc(F)cc3)CC2)c1 | -1 | 1 | 67* | -1 | -2 | 8 | 96* | 0.074 | 13
COc1cccc(NC(=S)N(CCCN2CCOCC2)Cc2cn(C)c3ccccc23)c1 | -1 | -3 | -23 | 1 | 0 | 0 | / | / | /
Cc1c(/C=N/n2cnnc2)c2ccccc2n1CCOc1ccc(Cl)cc1 | 12 | -2 | / | 7 | -6 | 16 | / | / | /
FC(F)(F)c1nnc2n1N=C(c1cccs1)CS2 | -1 | 2 | 20 | 0 | 1 | 3 | / | / | /
CCOC(=O)c1c(C)[nH]c(C)c1S(=O)(=O)N1CCN(c2ccc([N+](=O)[O-])cc2)CC1 | 0 | 2 | 93* | -2 | -1 | 4 | -33 | 0.74 | /
O=C(NCCc1nc2ccccc2[nH]1)c1ccc(Br)o1 | 0 | 11 | 51* | 0 | -11 | 6 | 62* | -0.12 | 6
SMILES | NTR1 agonist | MC4R antag cAMP | Hep lipid drop | MC4R barr agon | HTR2A ag | PREPL inhibitor | Hep lipid conf | AML12 cytotox | AML12 tox conf
CCOC(=O)c1c(NC(=O)CSc2nnc(-c3ccc(Cl)cc3)o2)sc2c1CCC2 | 4 | 17 | / | -2 | 1 | 8 | / | / | /
Cc1ccc(C(=O)NCCc2nc3ccccc3[nH]2)cc1[N+](=O)[O-] | 0 | 7 | 82* | -3 | 1 | 2 | 94* | -0.074 | 18
CCOc1ccc(CCNC(=O)CCC(=O)N2CCOc3ccc(C)cc32)cc1OCC | 2 | 1 | 80* | 0 | -6 | 17 | 112* | -1.1 | 16
COC(=O)CSc1nnc(-c2ccccc2OC)o1 | 0 | 5 | -10 | -1 | 8 | 16 | / | / | /
Cc1cccc(NC(=O)N2CCC(C(=O)c3ccc(F)cc3)CC2)c1 | 0 | 3 | 84* | 1 | -3 | 8 | 98* | -0.69 | 13
COc1ccc(/C=N/N=C2\SCC(=O)N2c2c(C)n(C)n(-c3ccccc3)c2=O)cc1OC | 0 | 8 | 62* | 0 | -1 | 3 | 32 | -0.53 | /
CC1CC(NC(=O)N(C)C)N(C)C(=O)N1 (configuration not stated) | 0 | 11 | 2 | 0 | 6 | 6 | / | / | /
Nc1nc(CN2CCc3ccccc3C2)nc(Nc2ccccc2)n1 | 0 | -1 | -12 | 1 | -4 | 24 | / | / | /
Cc1ccc(-n2nc3c(=O)n(CC(=O)NC(C)CCc4ccccc4)nc(C)c3c2C)cc1 (configuration not stated) | 0 | 0 | 88* | -4 | 2 | -1 | 77* | -0.48 | 5
O=C(N[C@H](CO)Cc1ccccc1)[C@H]1O[C@@H](n2ccc(=O)[nH]c2=O)[C@H](O)[C@@H]1O | / | / | / | / | 1 | / | / | / | /
Cc1cc(C)cc(N(CC(=O)O)S(=O)(=O)c2c(C)noc2C)c1 | -1 | 2 | 58* | -2 | -1 | 15 | 28 | -0.91 | /
CC(SCC(=O)NC12CC3CC(CC(C3)C1)C2)C(=O)O (configuration not stated) | 0 | 10 | -1 | 1 | -3 | -4 | / | / | /
